≈ marks a conversion by molar mass, not a printed value. Calls of active or inactive are those of the source. The calls are words filed in the database; no cut-off is given here.
Tests used:
[1] = Drug level in rat plasma at 2000 mg/kg, po measured after 24 hrs; format: ADME, organism-based; conditions: in vivo
[2] = Drug metabolism in human liver microsomes assessed as metabolite retention time incubation for 45 mins; format: ADME, Microsome; conditions: 0.75 h
Summary of the method: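 Incubation of substrate in pooled male and female human liver microsomes for 45 min; parent and metabolite resolved by LC-MS, metabolite identified by retention time and [M+H]+ ion.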

[3] = Drug metabolism in beta-naphthoflavone/phenobarbital-induced rat liver S9 fraction assessed as compound-D1 formation at 100 ug/ml in presence of NADPH measured after 4 hrs by UV-Vis spectroscopy; format: ADME, subcellular; conditions: s9, 4 h
[4] = Drug metabolism in beta-naphthoflavone/phenobarbital-induced rat liver S9 fraction assessed as compound-D2 formation at 100 ug/ml in presence of NADPH measured after 4 hrs by UV-Vis spectroscopy; format: ADME, subcellular; conditions: s9, 4 h
CYP1A1 = CYP1A1 (Homo sapiens, UniProt P04798); assay: Drug metabolism assessed as human CYP1A1-mediated metabolism by measuring half life; format: ADME; conditions: human CYP1A1 enzyme
CYP1A2 = CYP1A2 (Homo sapiens, UniProt P05177); assay: Drug metabolism assessed as human CYP1A2-mediated metabolism by measuring half life; format: ADME; conditions: human CYP1A2 enzyme
CYP2B6 = CYP2B6 (Homo sapiens, UniProt P20813); assay: Drug metabolism assessed as human CYP2B6-mediated metabolism by measuring half life; format: ADME; conditions: human CYP2B6 enzyme
CYP2C8 = CYP2C8 (Homo sapiens, UniProt P10632); assay: Drug metabolism assessed as human CYP2C8-mediated metabolism by measuring half life; format: ADME; conditions: human CYP2C8 enzyme
CYP2C9 = CYP2C9 (Homo sapiens, UniProt P11712); assay: Drug metabolism assessed as human CYP2C9-mediated metabolism by measuring half life; format: ADME; conditions: human CYP2C9 enzyme
CYP2C19 = CYP2C19 (Homo sapiens, UniProt P33261); assay: Drug metabolism assessed as human CYP2C19-mediated metabolism by measuring half life; format: ADME; conditions: human CYP2C19 enzyme
CYP2D6 = CYP2D6 (Homo sapiens, UniProt P10635); assay: Drug metabolism assessed as human CYP2D6-mediated metabolism by measuring half life; format: ADME; conditions: human CYP2D6 enzyme
CYP3A4 = CYP3A4 (Homo sapiens, UniProt P08684); assay: Drug metabolism assessed as human CYP3A4-mediated metabolism by measuring half life; format: ADME; conditions: human CYP3A4 enzyme
Cytochrome P450 1A2 [5] = target: T1, Cytochrome P450 1A2 (Homo sapiens, UniProt P05177); assay: Drug metabolism assessed as human CYP1A2-mediated metabolism by measuring DHD1 formation; format: ADME; conditions: recombinant enzyme
T1 sequence (P05177 whole entry): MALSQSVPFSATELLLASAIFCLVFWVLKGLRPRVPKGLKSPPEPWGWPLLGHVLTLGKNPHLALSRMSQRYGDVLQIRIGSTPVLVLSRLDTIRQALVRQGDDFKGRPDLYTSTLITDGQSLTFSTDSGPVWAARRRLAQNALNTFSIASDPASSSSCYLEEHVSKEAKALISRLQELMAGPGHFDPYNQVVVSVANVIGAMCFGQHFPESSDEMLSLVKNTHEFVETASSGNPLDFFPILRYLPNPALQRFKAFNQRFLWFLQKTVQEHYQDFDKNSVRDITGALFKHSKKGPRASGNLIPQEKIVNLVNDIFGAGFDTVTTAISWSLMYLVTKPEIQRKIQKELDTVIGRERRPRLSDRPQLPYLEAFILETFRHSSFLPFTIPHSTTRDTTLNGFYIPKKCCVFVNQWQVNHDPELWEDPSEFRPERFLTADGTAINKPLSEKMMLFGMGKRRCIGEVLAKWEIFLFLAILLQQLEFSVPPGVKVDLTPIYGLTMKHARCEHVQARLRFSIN

Cytochrome P450 2B6 [6] = target: T2, Cytochrome P450 2B6 (Homo sapiens, UniProt P20813); assay: Drug metabolism assessed as human CYP2B6-mediated metabolism by measuring DHD1 formation; format: ADME; conditions: recombinant enzyme
Cytochrome P450 2D6 [7] = target: T3, Cytochrome P450 2D6 (Homo sapiens, UniProt P10635); assay: Drug metabolism assessed as human CYP2D6-mediated metabolism by measuring DHD1 formation; format: ADME; conditions: recombinant enzyme
Cytochrome P450 1A1 = Cytochrome P450 1A1 (Homo sapiens, UniProt P04798); assay: Drug metabolism assessed as human CYP1A1-mediated metabolism by measuring DHD3 formation; format: ADME; conditions: recombinant enzyme
Cytochrome P450 1A2 [8] = target: T1, Cytochrome P450 1A2; assay: Drug metabolism assessed as human CYP1A2-mediated metabolism by measuring DHD3 formation; format: ADME; conditions: recombinant enzyme
Cytochrome P450 2B6 [9] = target: T2, Cytochrome P450 2B6; assay: Drug metabolism assessed as human CYP2B6-mediated metabolism by measuring DHD3 formation; format: ADME; conditions: recombinant enzyme
Cytochrome P450 2C8 = Cytochrome P450 2C8 (Homo sapiens, UniProt P10632); assay: Drug metabolism assessed as human CYP2C8-mediated metabolism by measuring DHD3 formation; format: ADME; conditions: recombinant enzyme
Cytochrome P450 2C9 = Cytochrome P450 2C9 (Homo sapiens, UniProt P11712); assay: Drug metabolism assessed as human CYP2C9-mediated metabolism by measuring DHD3 formation; format: ADME; conditions: recombinant enzyme
Cytochrome P450 2C19 = Cytochrome P450 2C19 (Homo sapiens, UniProt P33261); assay: Drug metabolism assessed as human CYP2C19-mediated metabolism by measuring DHD3 formation; format: ADME; conditions: recombinant enzyme
Cytochrome P450 2D6 [10] = target: T3, Cytochrome P450 2D6; assay: Drug metabolism assessed as human CYP2D6-mediated metabolism by measuring DHD3 formation; format: ADME; conditions: recombinant enzyme
Cytochrome P450 3A4 = Cytochrome P450 3A4 (Homo sapiens, UniProt P08684); assay: Drug metabolism assessed as human CYP3A4-mediated metabolism by measuring DHD3 formation; format: ADME; conditions: recombinant enzyme
[11] = Intrinsic clearance in human liver microsomes in presence of CYP1A inhibitor alpha-naphthoflavone; format: ADME, Microsome; conditions: with alpha-naphthoflavone (CYP1A inhibitor), read-out: CLH
[12] = Intrinsic clearance in human liver microsomes in presence of CYP2B6 inhibitor Ticlopidine; format: ADME, Microsome; conditions: with Ticlopidine (CYP2B6 inhibitor), read-out: CLH
[13] = Intrinsic clearance in human liver microsomes in presence of CYP2D6 inhibitor Quinidine; format: ADME, Microsome; conditions: with Quinidine (CYP2D6 inhibitor), read-out: CLH
[14] = Intrinsic clearance in human liver microsomes; format: ADME, Microsome; conditions: read-out: CLH
[15] = Drug metabolism in rat plasma assessed as formation of glucuronide conjugate of dihydrodiol at 2000 mg/kg, po dosed for 28 days; format: ADME, organism-based; conditions: in vivo, 672 h
[16] = Drug metabolism in rat plasma assessed as formation of O-glucuronide conjugate of aromatized diol at 2000 mg/kg, po dosed for 28 days; format: ADME, organism-based; conditions: in vivo, 672 h
Cytochrome P450 1A2 [17] = target: T1, Cytochrome P450 1A2; assay: Inhibition of CYP1A2 in human liver microsomes; format: ADME
[18] = Effect on microsomal protein concentrations in minipig at 500 mg/kg/day, po for 39 weeks; format: ADME, organism-based, Sus scrofa domesticus; conditions: pig, in vivo, 6552 h
[19] = Effect on total cytochrome P450 content in minipig at 500 mg/kg/day, po for 39 weeks; format: ADME, organism-based, Sus scrofa domesticus; conditions: pig, in vivo, 6552 h
Rattus norvegicus [20] = assay: Effect on microsomal protein concentrations in rat at 2000 mg/kg/day, po for 28 days; format: ADME, organism-based; conditions: in vivo, 672 h
Summary of the method: (§1)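 Rats dosed 2000 mg/kg/day by oral gavage for 28 days; liver microsomes prepared, microsomal protein concentration and total P450 content measured.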

Rattus norvegicus [21] = assay: Effect on total cytochrome P450 content in rat at 2000 mg/kg/day, po for 28 days; format: ADME, organism-based; conditions: in vivo, 672 h; summary of the method: as §1
[22] = Induction of CYP1A1/2 enzymes in male minipig assessed as increase in EROD enzyme activity at 500 mg/kg/day, po for 39 weeks relative to control; format: ADME, organism-based, Sus scrofa domesticus; conditions: pig, in vivo, 6552 h
[23] = Induction of CYP2B enzymes in male minipig assessed as increase in PROD enzyme activity at 500 mg/kg/day, po for 39 weeks relative to control; format: ADME, organism-based, Sus scrofa domesticus; conditions: pig, in vivo, 6552 h
[24] = Induction of CYP3A enzymes in minipig assessed as increase in testosterone hydroxylase activity at 500 mg/kg/day, po for 39 weeks relative to control; format: ADME, organism-based, Sus scrofa domesticus; conditions: pig, in vivo, 6552 h
[25] = Induction of CYP2E1 enzymes in minipig assessed as increase in 11-hydroxylase activity at 500 mg/kg/day, po for 39 weeks relative to control; format: ADME, organism-based, Sus scrofa domesticus; conditions: pig, in vivo, 6552 h
[26] = Induction of CYP4A enzymes in minipig assessed as increase in 12-hydroxylase activity at 500 mg/kg/day, po for 39 weeks relative to control; format: ADME, organism-based, Sus scrofa domesticus; conditions: pig, in vivo, 6552 h
[27] = Kinetic aqueous solubility of the compound; format: physicochemical; conditions: buffer; read-out: Kinetic_solubility
[28] = Permeability at pH 7.4 by PAMPA; format: ADME; conditions: read-out: permeability
[29] = Protein binding in mouse plasma assessed as bound fraction; format: ADME, cell-free; conditions: read-out: PPB (converted)
Summary of the method: (§2)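 Binding measured in 100% plasma; reported as fraction bound.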

[30] = Protein binding in human plasma assessed as bound fraction; format: ADME, cell-free; conditions: read-out: PPB (converted); summary of the method: as §2
[31] = Half life in mouse liver S9 fraction; format: ADME, subcellular
Summary of the method: (§3)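 Metabolic stability of the dihydrodiols measured in vitro with mouse and human liver S9 fractions and with mouse and human hepatocytes; half-life from substrate depletion.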

[32] = Half life in human liver S9 fraction; format: ADME, subcellular; summary of the method: as §3
[33] = Intrinsic clearance in mouse liver S9 fraction; format: ADME, subcellular; conditions: read-out: CLH
[34] = Intrinsic clearance in human liver S9 fraction; format: ADME, subcellular; conditions: read-out: CLH
[35] = system: UDP-glucuronosyltransferases (UGTs); assay: Drug metabolism assessed as human UGT-mediated metabolism by measuring half life for DHD3 formation; format: ADME, protein assay
Homo sapiens = organism: Homo sapiens; assay: Substrate activity at MDR4 (unknown origin)

T3 sequence (P10635 whole entry): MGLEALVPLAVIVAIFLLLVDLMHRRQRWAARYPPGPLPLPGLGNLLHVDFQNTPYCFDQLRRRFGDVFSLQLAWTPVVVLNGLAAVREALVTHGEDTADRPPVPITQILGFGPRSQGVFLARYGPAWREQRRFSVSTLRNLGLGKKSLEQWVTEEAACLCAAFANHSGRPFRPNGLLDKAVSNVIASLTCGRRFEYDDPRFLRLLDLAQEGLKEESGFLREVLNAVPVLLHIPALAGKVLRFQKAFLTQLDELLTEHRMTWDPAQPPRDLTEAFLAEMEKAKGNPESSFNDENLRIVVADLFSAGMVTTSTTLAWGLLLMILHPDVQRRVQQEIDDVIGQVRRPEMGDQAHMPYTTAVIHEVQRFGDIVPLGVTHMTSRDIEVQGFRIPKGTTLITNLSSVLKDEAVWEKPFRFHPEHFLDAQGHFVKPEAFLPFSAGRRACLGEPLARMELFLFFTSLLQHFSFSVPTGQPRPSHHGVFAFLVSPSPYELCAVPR
T2 sequence (P20813 whole entry): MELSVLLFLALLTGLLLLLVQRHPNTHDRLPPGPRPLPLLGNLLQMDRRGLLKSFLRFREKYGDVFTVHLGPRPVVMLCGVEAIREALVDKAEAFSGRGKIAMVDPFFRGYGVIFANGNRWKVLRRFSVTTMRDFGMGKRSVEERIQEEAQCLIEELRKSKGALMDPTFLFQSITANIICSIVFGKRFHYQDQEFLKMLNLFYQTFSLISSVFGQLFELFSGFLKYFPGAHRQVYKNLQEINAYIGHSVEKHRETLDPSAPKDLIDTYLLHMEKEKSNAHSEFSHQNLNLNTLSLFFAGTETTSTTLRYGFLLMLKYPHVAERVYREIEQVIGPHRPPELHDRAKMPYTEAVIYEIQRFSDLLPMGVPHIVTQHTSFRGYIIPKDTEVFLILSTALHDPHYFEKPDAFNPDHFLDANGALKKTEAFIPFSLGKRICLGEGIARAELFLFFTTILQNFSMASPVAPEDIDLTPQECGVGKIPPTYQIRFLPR
CYP2D6, sequence (P10635 whole entry): as the sequence (P10635 whole entry) above
CYP2B6, sequence (P20813 whole entry): as the sequence (P20813 whole entry) above
CYP2C8, sequence (P10632 whole entry): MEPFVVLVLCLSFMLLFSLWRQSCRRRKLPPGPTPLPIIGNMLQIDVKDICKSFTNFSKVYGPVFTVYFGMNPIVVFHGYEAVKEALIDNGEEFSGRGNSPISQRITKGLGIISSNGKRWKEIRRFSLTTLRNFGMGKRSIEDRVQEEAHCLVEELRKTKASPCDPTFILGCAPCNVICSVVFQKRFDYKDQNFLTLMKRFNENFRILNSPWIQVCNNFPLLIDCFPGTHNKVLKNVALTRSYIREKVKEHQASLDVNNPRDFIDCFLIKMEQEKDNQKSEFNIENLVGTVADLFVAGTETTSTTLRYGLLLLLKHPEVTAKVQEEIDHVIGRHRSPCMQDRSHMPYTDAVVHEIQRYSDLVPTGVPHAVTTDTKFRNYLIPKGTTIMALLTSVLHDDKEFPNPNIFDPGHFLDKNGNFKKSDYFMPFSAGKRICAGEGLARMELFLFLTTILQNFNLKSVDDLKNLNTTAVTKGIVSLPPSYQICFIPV
Cytochrome P450 2C8, sequence (P10632 whole entry): as above
Cytochrome P450 1A1, sequence (P04798 whole entry): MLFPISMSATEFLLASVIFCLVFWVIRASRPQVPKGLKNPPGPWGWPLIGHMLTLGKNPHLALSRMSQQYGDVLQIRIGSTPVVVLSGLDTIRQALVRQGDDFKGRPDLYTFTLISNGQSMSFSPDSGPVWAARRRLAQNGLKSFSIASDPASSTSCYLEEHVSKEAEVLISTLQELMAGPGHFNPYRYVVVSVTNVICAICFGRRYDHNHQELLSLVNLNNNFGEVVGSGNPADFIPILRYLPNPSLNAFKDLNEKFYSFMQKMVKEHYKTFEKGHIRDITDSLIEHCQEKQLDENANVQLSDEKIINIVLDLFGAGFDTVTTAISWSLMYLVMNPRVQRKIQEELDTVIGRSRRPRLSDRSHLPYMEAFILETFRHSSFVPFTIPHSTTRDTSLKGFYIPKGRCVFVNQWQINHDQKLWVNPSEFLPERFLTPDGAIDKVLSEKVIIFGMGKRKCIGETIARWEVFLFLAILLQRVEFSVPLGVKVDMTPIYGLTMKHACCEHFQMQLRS
CYP1A1, sequence (P04798 whole entry): as above
Cytochrome P450 2C19, sequence (P33261 whole entry): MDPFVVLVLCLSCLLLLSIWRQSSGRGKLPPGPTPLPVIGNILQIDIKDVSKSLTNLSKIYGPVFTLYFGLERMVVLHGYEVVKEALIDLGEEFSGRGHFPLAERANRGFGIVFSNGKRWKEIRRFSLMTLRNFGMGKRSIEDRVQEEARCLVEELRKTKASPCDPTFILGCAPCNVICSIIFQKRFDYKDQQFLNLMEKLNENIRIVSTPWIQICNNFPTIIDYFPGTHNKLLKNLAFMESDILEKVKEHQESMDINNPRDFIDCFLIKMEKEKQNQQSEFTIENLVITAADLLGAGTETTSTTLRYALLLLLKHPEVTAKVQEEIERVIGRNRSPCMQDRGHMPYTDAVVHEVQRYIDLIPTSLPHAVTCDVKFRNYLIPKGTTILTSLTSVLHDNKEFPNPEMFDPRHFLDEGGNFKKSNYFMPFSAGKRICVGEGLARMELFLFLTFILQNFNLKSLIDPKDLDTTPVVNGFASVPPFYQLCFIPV
CYP2C19, sequence (P33261 whole entry): as above
CYP2C9, sequence (P11712 whole entry): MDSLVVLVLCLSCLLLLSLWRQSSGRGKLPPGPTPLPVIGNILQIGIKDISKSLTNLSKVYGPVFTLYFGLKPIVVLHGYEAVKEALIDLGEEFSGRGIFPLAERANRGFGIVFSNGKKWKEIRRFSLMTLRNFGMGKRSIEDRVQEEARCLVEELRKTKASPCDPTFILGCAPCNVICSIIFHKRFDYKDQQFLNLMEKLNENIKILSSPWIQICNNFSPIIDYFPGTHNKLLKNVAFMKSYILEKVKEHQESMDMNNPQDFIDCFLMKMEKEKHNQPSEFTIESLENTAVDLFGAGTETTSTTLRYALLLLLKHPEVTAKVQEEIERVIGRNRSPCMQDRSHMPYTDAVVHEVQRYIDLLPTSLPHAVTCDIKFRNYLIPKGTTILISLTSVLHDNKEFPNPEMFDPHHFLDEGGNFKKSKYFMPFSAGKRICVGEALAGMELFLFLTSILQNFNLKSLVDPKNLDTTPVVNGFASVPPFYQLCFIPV
Cytochrome P450 2C9, sequence (P11712 whole entry): as above
CYP3A4, sequence (P08684 whole entry): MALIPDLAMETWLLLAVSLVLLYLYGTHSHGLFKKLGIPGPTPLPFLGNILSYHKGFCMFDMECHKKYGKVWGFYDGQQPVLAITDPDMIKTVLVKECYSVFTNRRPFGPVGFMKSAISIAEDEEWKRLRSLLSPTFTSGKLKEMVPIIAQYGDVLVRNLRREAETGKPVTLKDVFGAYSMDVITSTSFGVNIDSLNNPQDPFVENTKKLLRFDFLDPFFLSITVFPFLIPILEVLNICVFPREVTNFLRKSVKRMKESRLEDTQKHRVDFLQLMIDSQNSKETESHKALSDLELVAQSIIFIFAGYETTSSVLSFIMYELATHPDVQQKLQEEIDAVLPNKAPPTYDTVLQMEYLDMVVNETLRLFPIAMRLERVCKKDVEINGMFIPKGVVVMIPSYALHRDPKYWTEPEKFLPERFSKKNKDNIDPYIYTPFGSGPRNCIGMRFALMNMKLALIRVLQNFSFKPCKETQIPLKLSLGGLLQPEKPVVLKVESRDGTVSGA
Cytochrome P450 3A4, sequence (P08684 whole entry): as above

With `CCS(=O)(=O)c1ccc2oc(-c3ccc4ccccc4c3)nc2c1` [EZUTROMID] the Drug uptake [1] was 38 to 89%, the Retention_time [2] was 5.7 min and the Drug metabolism [3] was “Metabolite_Detected”. For the same compound, the Drug metabolism [4] was “Metabolite_Detected”, the half-life (CYP1A1) was 2.16 min and the half-life (CYP1A2) was 2.62 min. For the same compound, the half-life (CYP2B6) was no less than 3 h, the half-life (CYP2C8) was no less than 3 h and the half-life (CYP2C9) was no less than 3 h. The half-life (CYP2C19) was no less than 3 h, the half-life (CYP2D6) was no less than 3 h and the half-life (CYP3A4) was no less than 3 h. The Drug metabolism (Cytochrome P450 1A2 [5]) was “Metabolite_Detected”, the Drug metabolism (Cytochrome P450 2B6 [6]) was “Metabolite_Detected” and the Drug metabolism (Cytochrome P450 2D6 [7]) was “Metabolite_Detected”. For the same compound, the Drug metabolism (Cytochrome P450 1A1) was “Metabolite_Notdetected”, the Drug metabolism (Cytochrome P450 1A2 [8]) was “Metabolite_Notdetected” and the Drug metabolism (Cytochrome P450 2B6 [9]) was “Metabolite_Notdetected”. For the same compound, the Drug metabolism (Cytochrome P450 2C8) was “Metabolite_Notdetected”, the Drug metabolism (Cytochrome P450 2C9) was “Metabolite_Notdetected” and the Drug metabolism (Cytochrome P450 2C19) was “Metabolite_Notdetected”. For the same compound, the Drug metabolism (Cytochrome P450 2D6 [10]) was “Metabolite_Notdetected”, the Drug metabolism (Cytochrome P450 3A4) was “Metabolite_Notdetected” and the microsomal CLint [11] was 5.06 µL/min/mg. It also gave a microsomal CLint [12] of 21.4 µL/min/mg, a microsomal CLint [13] of 35.1 µL/min/mg and a microsomal CLint [14] of 50.7 µL/min/mg. For the same compound, the Drug metabolism [15] was “Metabolite_Detected”, the Drug metabolism [16] was “Metabolite_Detected” and the IC50 (Cytochrome P450 1A2 [17]) was 5.4 µM. For the same compound, the Activity [18] was “Non-Toxic”, the Activity [19] was “Non-Toxic” and the Activity (Rattus norvegicus [20]) was “Non-Toxic”. For the same compound, the Activity (Rattus norvegicus [21]) was “Non-Toxic”, the Activity [22] was “Not Active” and the Activity [23] was “Not Active”. The Activity [24] was “Not Active”, the Activity [25] was “Not Active” and the Activity [26] was “Not Active”. It also gave a solubility kinetic [27] of 1 to 2 µM (≈ 0.337 to 0.675 µg/mL), a Papp [28] of 9.5 ×10⁻⁶ cm/s and a fraction unbound [29] of 0.005. It also gave a fraction unbound [30] of 0.01, a half-life [31] of 1.23 h and a half-life [32] of 1.68 h. It also gave a microsomal CLint [33] of 19 µL/min/mg, a microsomal CLint [34] of 14 µL/min/mg and a t1/2 [35] greater than 4 h. The Activity (Homo sapiens) was “inactive”.

Reference: ChEMBL document CHEMBL4376826 (J Med Chem, 2020)
